Results reported in ChEMBL document CHEMBL1777802, “Synthesis, DNA binding, fluorescence measurements and antiparasitic activity of DAPI related diamidines” (Bioorg Med Chem, 2010).

Legend:
[1] = test system: Trypanosoma brucei rhodesiense; assay: Ratio of DAPI IC50 to compound IC50 for Trypanosoma brucei rhodesiense STIB900
L6 = assay: Cytotoxicity against rat L6 cells; assay type: cell-based
Summary of the method: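 Cultured L6 rat myoblast cells were used for the cytotoxicity measurement, giving an IC50.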

[2] = Selectivity index, ratio of IC50 for rat L6 cells to IC50 for Plasmodium falciparum K1; assay type: toxicity, cell-based; conditions: read-out: Ratio IC50
Summary of the method: (§1)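 Selectivity index is IC50 on cultured L6 rat myoblasts divided by IC50 on the parasite (P. falciparum K1 or T. b. rhodesiense STIB900).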

[3] = test system: Trypanosoma brucei rhodesiense; assay: Antiparasitic activity against Trypanosoma brucei rhodesiense STIB900
Plasmodium falciparum = assay: Antiparasitic activity against Plasmodium falciparum K1
[4] = test system: Poly(dA-dT)oligonucleotide
[5] = Selectivity index, ratio of IC50 for rat L6 cells to IC50 for Trypanosoma brucei rhodesiense STIB900; assay type: toxicity, cell-based; conditions: read-out: Ratio IC50
Summary of the method: as §1

Compound | Ratio IC50 [1] | IC50 (L6) [nM] | selectivity ratio [2] | IC50 [3] [nM] | IC50 (Plasmodium falciparum) [nM] | ΔTm [4] [°C] | selectivity ratio [5]
Cl.Cl.N=C(N)c1ccc(C#Cc2cc3ccc(C(=N)N)cc3[nH]2)cc1 | 3 | 8700 | 2290 | 6 | 3.8 | 19 | 1450
N=C(N)c1ccc(C#Cc2cc3ccc(C(=N)N)cc3[nH]2)nc1 |  | 13000 | 933 | 215 | 14.1 | 12.2 | 60
Cl.Cl.N=C(N)c1ccc(-c2ccc(-c3cc4cc(C(=N)N)ccc4[nH]3)cc2)cc1 | 4.5 | 38900 | 55600 | 4 | 0.7 | 20.9 | 9720
N=C(N)c1ccc(-c2cc3ccc(C(=N)N)cc3[nH]2)cc1 [DAPI] |  |  |  |  |  | > 27 | 51
N=C(N)c1ccc2cc(-c3ccc(-c4ccccc4)cc3)[nH]c2c1 |  | 8400 | 9.8 | 8720 | 858 | 16 | 0.96
N=C(N)c1ccc(-c2ccc(-c3nc4ccc(C(=N)N)cc4[nH]3)cc2)cc1 |  |  | 34000 |  |  | > 27 | 2210
Cl.Cl.N=C(N)c1ccc2cc(C#Cc3ccc(C(=N)N)c(F)c3)[nH]c2c1 | 2 | 4500 | 763 | 9 | 5.9 | 16 | 500
N=C(N)c1ccc(-c2ccc(-c3ccc(C(=N)N)cc3)o2)cc1 [FURAMIDINE] |  | 6700 |  |  |  |  | 
Cl.Cl.N=C(N)c1ccc(-c2ccc(-c3cc4ccc(C(=N)N)cc4[nH]3)cc2)cc1 | 9 |  | 3180 |  |  | > 27 | 5250
N=C(N)c1ccc2cc(C#Cc3ccc(C(=N)N)nc3)[nH]c2c1 |  | 1600 | 516 | 3 | 3.1 | 19.1 | 533
